Laboratory results from PubChem BioAssay.
Inconclusive results are not listed.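 The calls were made as follows, unless noted: active = growth inhibition above 25% in both replicates, a cutoff set 3 SD above the mean; inconclusive = above 25% in only one replicate; inactive = the rest.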

How the values were obtained:
[1] = S. cerevisiae growth inhibition in permissive medium (OD615), pilot counter-assay for S. cerevisiae lifespan shortening project, permissive growth control (AID 705); settings: OD615, 24 h, at 10 µM, hits give high values
Procedure, shortened: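 System: S. cerevisiae with engineered DeaD lifespan system. Medium: SC raffinose/galactose permissive medium. Doses: single compound dose of 10 µM, 0.25% DMSO final. Schedule: 24 h exposure, 30 °C. Measured by: OD615 turbidity read. Read-out: growth inhibition.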

[2] = S. cerevisiae growth inhibition in restrictive medium, OD615, pilot screen, restrictive growth control, yeast lifespan reduction project (AID 706;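 active = growth inhibition above a set limit, 3 SD over mean compound inhibition, in both replicates, cut at about 43% in these data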;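 also: modified DeaD lifespan yeast strain shifted to restrictive glucose medium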); settings: OD615, 48 h, at 10 µM, hits give high values
Procedure, shortened: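 Assay system – genetically modified Saccharomyces cerevisiae, DeaD replicative lifespan assay strain · Medium – CSMM-D glucose medium · Doses – 10 µM compound, 0.25% DMSO · Times – 4 h pre-incubation, 48 h exposure at 30 °C · Signal – optical density at 615 nm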

[3] = doxorubicin toxicity protection in MRP-1 cells – H69AR cells, CellTiter-Glo, duplicate, MRP-1 activator project, pilot screen (AID 807;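 active = viability increase at or above a cutoff of the median across tested compounds plus 3 SD, cut at about 8.5% in these data, passing the limit was not always enough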;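 also: compound pretreatment 18-22 h then 72 h combined with doxorubicin; 0% = doxorubicin alone and 100% = vehicle without doxorubicin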); settings: H69AR viability with doxorubicin, CellTiter-Glo luminescence; at 10 µM; hits give high values
[4] = viability of HCT116 without oncogenic beta-catenin – human colon tumor cells, pilot screen (AID 823;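 active = cell viability at or below a set limit in both duplicate runs, the limit being the all-compound median minus 4 SD, cut at about 23% in these data, passing the limit was not always enough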;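 also: 0% = wells killed by 20 µM Hyamine and 100% = untreated DMSO cell wells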); settings: HCT116 beta-catenin knockout viability, CellTiter-Glo, 60 h; at 10 µM; hits give low values
[5] = viability of PTEN-null HCT116 cells – cell-based, HCT116 clonal line, CellTiter-Glo, pilot screen (AID 824;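 active = viability at or below 27.92% in each of two runs, the all-compound median minus 4 SD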;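 also: 0% = 20 µM Hyamine control and 100% = vehicle cell control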); settings: HCT116 PTEN-deleted viability, 60 h, at 10 µM, hits give low values
[6] = RAM pathway blockade in budding yeast – dse1pr::URA3 reporter, 5-FOA selection, pilot screen (AID 869;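 active = inhibition over a set limit, the all-compound mean plus 3 SD, in both replicate runs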;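 also: 0% = DMSO wells with no growth and 100% = 10 µM 1-NA-PP1 with full growth; RAM network block rescues cells from 5-FOA so hits raise OD615 growth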); settings: S. cerevisiae dse1pr::URA3 5-FOA growth, OD615, 2 d; at 10 µM; hits give high values; strain carries analog-sensitive mutant Cbk1 kinase
[7] = RAM signaling pathway blockade in yeast – S. cerevisiae, Pdr1DBD-CYC8 efflux-inhibited sensitized strain, primary screen (AID 1298;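 active = RAM network inhibition above 8.4% in each of two replicates, 3 SD over the compound average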;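 also: 0% = DMSO untreated cells without growth and 100% = 10 µM 1-NA-PP1 full growth; higher means more yeast growth rescued from 5-FOA killing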); settings: S. cerevisiae cbk1-as DSE1-URA3 strain, 5-FOA growth OD615, 2 d; at 50 µM; hits give high values

COC(=O)/C=C(\C)NC(=O)c1cccs1
inactive: growth inhibition [1] -1.38% | growth inhibition [2] 4.05% | viability increase [3] 0.51% | viability [4] 101% | viability [5] 97.5% | inhibition [6] -0.705% | RAM network inhibition [7] 0.06%

CC1(C)CC(=O)C2=C(C1)N(c1ccc(F)cc1)C(=O)CC2c1cccnc1 (configuration not stated)
inactive: growth inhibition [1] 0.065% | growth inhibition [2] -2% | viability increase [3] -2.17% | viability [4] 95.9% | viability [5] 100% | inhibition [6] 2.41% | RAM network inhibition [7] 5.94%

CCCCOc1ccc(NC(=O)C2CC=CCC2C(=O)O)cc1 (configuration not stated)
inactive: growth inhibition [1] -5.44% | growth inhibition [2] -26.4% | viability increase [3] -2.19% | viability [4] 81.9% | viability [5] 79.5% | inhibition [6] 0.51% | RAM network inhibition [7] 0.37%

O=S(=O)(NC1CCCCC1NCc1ccco1)c1ccccc1 (configuration not stated)
inactive: growth inhibition [1] -9.75% | growth inhibition [2] -2.12% | viability increase [3] -4.92% | viability [4] 98% | viability [5] 92.6% | inhibition [6] 1.82% | RAM network inhibition [7] 6.55%

COc1ccc(N2CSC3=C(C#N)C(c4cccc(OC)c4OC)CC(=O)N3C2)cc1 (configuration not stated)
inactive: growth inhibition [1] -1.74% | growth inhibition [2] 26.5% | viability increase [3] -4.01% | viability [4] 95.6% | viability [5] 92.6% | inhibition [6] 1.48% | RAM network inhibition [7] 3.83%

COc1ccc(C)cc1NC(=O)Cn1cnc2sc(C)c(S(=O)(=O)N3CCOCC3)c2c1=O
inactive: growth inhibition [1] 4.46% | growth inhibition [2] 4.67% | viability increase [3] -1.23% | viability [4] 102% | viability [5] 99.3% | inhibition [6] 2.75% | RAM network inhibition [7] 9.74%

COc1ccc(-c2noc(Cc3ccccc3OC)n2)cc1
inactive: growth inhibition [1] -15.1% | growth inhibition [2] -10.5% | viability increase [3] 1.93% | viability [4] 94% | viability [5] 83.7% | inhibition [6] 1.83% | RAM network inhibition [7] 1.94%

O=C(O)c1ccc2c(c1)N(Cc1cccc(F)c1)C(=O)CS2
inactive: growth inhibition [1] 2.4% | growth inhibition [2] -0.16% | viability increase [3] 0.93% | viability [4] 102% | viability [5] 102% | inhibition [6] 0.2% | RAM network inhibition [7] 1.36%

Cc1ccc(NC(=O)c2cc(NC(=O)C3CC=CCC3C(=O)O)ccc2N2CCOCC2)cc1 (configuration not stated)
inactive: growth inhibition [1] -11.6% | growth inhibition [2] -5.87% | viability increase [3] -3.64% | viability [4] 97.3% | viability [5] 95.1% | inhibition [6] 1.23% | RAM network inhibition [7] 2.82%

Cc1ccccc1NC(=O)c1ccc(S(=O)(=O)N(C)C)cc1
inactive: growth inhibition [1] -9.3% | growth inhibition [2] -2.52% | viability increase [3] 0.67% | viability [4] 102% | viability [5] 94% | inhibition [6] 2.17% | RAM network inhibition [7] 2.21%

O=S(=O)(c1cccc(-c2nnc(-c3cccnc3)o2)c1)N1CCCCC1
inactive: growth inhibition [1] 1.58% | growth inhibition [2] -5.17% | viability increase [3] -3.4% | viability [4] 86.9% | viability [5] 84.7% | inhibition [6] 1.22% | RAM network inhibition [7] 2.99%

N#CCCN1CCN(C(CNS(=O)(=O)c2ccc(Cl)cc2)c2ccccc2)CC1 (configuration not stated)
inactive: growth inhibition [1] -11.4% | growth inhibition [2] -16.5% | viability increase [3] -1.72% | viability [4] 95.3% | viability [5] 94.8% | inhibition [6] 1.9% | RAM network inhibition [7] 6.39%

O=C(c1cnn2ccccc12)N(Cc1ccco1)C1CCCC1
inactive: growth inhibition [1] -12% | growth inhibition [2] -4.11% | viability increase [3] -3.08% | viability [4] 70% | viability [5] 69.8% | inhibition [6] 2.74% | RAM network inhibition [7] 1.62%

COC(=O)c1ccc2c(c1)N(C)CCS2
inactive: growth inhibition [1] -7.72% | growth inhibition [2] -2.27% | viability increase [3] -0.04% | viability [4] 101% | viability [5] 93.9% | inhibition [6] 0.22% | RAM network inhibition [7] -0.26%

Cc1ccccc1-c1nc(CN2CCC(C(=O)N3CCN(c4ccccn4)CC3)CC2)c(C)o1
inactive: growth inhibition [1] -7.71% | growth inhibition [2] -18.8% | viability increase [3] -5.67% | viability [4] 61.6% | viability [5] 67.7% | inhibition [6] 1.33% | RAM network inhibition [7] -0.47%

O=C(COc1cccc2ccccc12)N1CCN(c2ccccc2)CC1
inactive: growth inhibition [1] -6.48% | growth inhibition [2] -22% | viability increase [3] 1.21% | viability [4] 90.8% | viability [5] 89% | inhibition [6] 2.06% | RAM network inhibition [7] 11.7%

CN1C(=O)C(O)(CC(=O)c2cccnc2)c2ccccc21 (configuration not stated)
inactive: growth inhibition [1] -7.06% | growth inhibition [2] -7.81% | viability increase [3] -4.86% | viability [4] 83% | viability [5] 85% | inhibition [6] 2.05% | RAM network inhibition [7] 1.88%

Cc1ccc2oc3c(c(=O)c2c1)C(c1cccc(Cl)c1)N(CCCN1CCOCC1)C3=O (configuration not stated)
inactive: growth inhibition [1] -0.165% | growth inhibition [2] 2.74% | viability increase [3] -3.81% | viability [4] 76.8% | viability [5] 79% | inhibition [6] 0.735% | RAM network inhibition [7] 2.4%

Cc1cc(-c2ccco2)n(CC(=O)NCCCc2ccccc2)n1
inactive: growth inhibition [1] -13.3% | growth inhibition [2] -2.17% | viability increase [3] -1.48% | viability [4] 100% | viability [5] 97% | inhibition [6] 0.905% | RAM network inhibition [7] -0.37%

COc1ccc(-c2cn3c(C)c(C(=O)N4CCc5ccccc5C4)sc3n2)cc1
inactive: growth inhibition [1] 0.41% | growth inhibition [2] 6.71% | viability increase [3] -7.22% | viability [4] 87.6% | viability [5] 84.5% | inhibition [6] 3.01% | RAM network inhibition [7] 4.47%

Cc1nc2sc(C(c3ccco3)N3CCN(C(c4ccccc4)c4ccccc4)CC3)c(O)n2n1 (configuration not stated)
inactive: growth inhibition [1] -4.01% | growth inhibition [2] 2.75% | viability increase [3] -4.32% | viability [4] 75.6% | viability [5] 62.6% | inhibition [6] 1.81% | RAM network inhibition [7] 10.8%

CCOc1ccc(NC(=O)CSc2nc3c(c(=O)n2C)SC(C)C3)cc1 (configuration not stated)
inactive: growth inhibition [1] -13.6% | growth inhibition [2] -13.2% | viability increase [3] -0.83% | viability [4] 93.5% | viability [5] 91.6% | inhibition [6] 4.75% | RAM network inhibition [7] 5.69%

Cc1cc(C)n2nc(S(=O)(=O)NCCc3ccccc3)nc2n1
inactive: growth inhibition [1] -6.26% | growth inhibition [2] -8.79% | viability increase [3] -0.6% | viability [4] 111% | viability [5] 100% | inhibition [6] 2.72% | RAM network inhibition [7] 1.3%

CCOC(=O)c1ccc(S(=O)(=O)N2CCN(CCC#N)CC2)cc1
inactive: growth inhibition [1] -7.13% | growth inhibition [2] 0.63% | viability increase [3] 1.42% | viability [4] 102% | viability [5] 99.4% | inhibition [6] 0.195% | RAM network inhibition [7] 0.21%

Cc1noc(C(=O)Nc2c(C)n(C)n(-c3ccccc3)c2=O)c1Cl
inactive: growth inhibition [1] -13.3% | growth inhibition [2] -16.6% | viability increase [3] -2.04% | viability [4] 95% | viability [5] 98.7% | inhibition [6] 1.79% | RAM network inhibition [7] 0.38%

Cc1ccc(S(=O)(=O)/N=C(/Nc2nc(C)cc(C)n2)N2CCOCC2)cc1
inactive: growth inhibition [1] -0.825% | growth inhibition [2] -15.5% | viability increase [3] -3.21% | viability [4] 98.7% | viability [5] 97.4% | inhibition [6] 1.6% | RAM network inhibition [7] 4.96%

C=CCSC1=C(C#N)C(c2ccc(OCC)cc2)CC(=O)N1 (configuration not stated)
inactive: growth inhibition [1] -11.9% | growth inhibition [2] 15.4% | viability increase [3] -1.8% | viability [4] 94.5% | viability [5] 88.2% | inhibition [6] 1.47% | RAM network inhibition [7] 4.8%

CC(C)C(=O)Nc1ccc2c(c1)C(=O)N(CCC(=O)O)C2=O
inactive: growth inhibition [1] -4.82% | growth inhibition [2] -16.1% | viability increase [3] 0.2% | viability [4] 106% | viability [5] 100% | inhibition [6] 2.14% | RAM network inhibition [7] -0.51%

COc1cccc(CNC(=O)CN(c2cc(C)cc(C)c2)S(=O)(=O)c2c(C)noc2C)c1
inactive: growth inhibition [1] -6.25% | growth inhibition [2] -3.9% | viability increase [3] -2.41% | viability [4] 90.3% | viability [5] 90.4% | inhibition [6] 1.34% | RAM network inhibition [7] 7.12%

CCn1c2ccccc2c2cc(NC(=O)c3ccco3)ccc21
inactive: growth inhibition [1] -4.29% | growth inhibition [2] -0.22% | viability increase [3] -3.74% | viability [4] 96.1% | viability [5] 93% | inhibition [6] 0.345% | RAM network inhibition [7] 0.96%

CCC(c1ccccc1)c1nc(-c2ccccn2)no1 (configuration not stated)
inactive: growth inhibition [1] -3.45% | growth inhibition [2] -5.84% | viability increase [3] 1.44% | viability [4] 91.8% | viability [5] 97.8% | inhibition [6] 0.495% | RAM network inhibition [7] 3.77%

Cc1ccccc1-n1c(=O)cc(N2CCCCCC2)[nH]c1=O
inactive: growth inhibition [1] -4.08% | growth inhibition [2] -0.93% | viability increase [3] -2.23% | viability [4] 99.9% | viability [5] 98.1% | inhibition [6] 2.07% | RAM network inhibition [7] 6.58%

Cc1ccc(-c2nn(-c3ccccc3)cc2C(=O)N2CCOCC2)cc1
inactive: growth inhibition [1] -8.14% | growth inhibition [2] -8.34% | viability increase [3] -2.21% | viability [4] 97.5% | viability [5] 89% | inhibition [6] 0.805% | RAM network inhibition [7] 12.4%

CC(=O)N1CCc2cc(C(=O)CN3CCN(c4cccc(Cl)c4)CC3)ccc21
inactive: growth inhibition [1] -11% | growth inhibition [2] -7.26% | viability increase [3] 0.32% | viability [4] 69.3% | viability [5] 76.8% | inhibition [6] 1.65% | RAM network inhibition [7] 3.12%

CCOc1cc(C2CC(=O)NC(SCC)=C2C#N)ccc1O (configuration not stated)
inactive: growth inhibition [1] -16.8% | growth inhibition [2] -5.38% | viability increase [3] -1.97% | viability [4] 107% | viability [5] 92.6% | inhibition [6] 1.97% | RAM network inhibition [7] 0.15%

CCOc1ccccc1NC(=O)N1CCCC1C(=O)Nc1ccc(-n2cnnn2)c(C)c1 (configuration not stated)
inactive: growth inhibition [1] -11.3% | growth inhibition [2] -16.2% | viability increase [3] 0.16% | viability [4] 102% | viability [5] 97.9% | inhibition [6] 1.86% | RAM network inhibition [7] 2.1%
